Compound activity deposited in PubChem by The Scripps Research Institute Molecular Screening Center.
This is a sample that favours compounds with a hit; in the whole collection about 1.4% have one here.
TDP2 absorb = blocks human TDP2 phosphodiesterase activity | recombinant TDP2, T5PNP hydrolysis, p-nitrophenol absorbance 415 nm | inhibition, % at 12.8 µM | hit rate 0.34% among 370,000 | AID 720702;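 active = inhibition above the mean of all tested compounds plus 3 SD, set per campaign, cut at about 25% in these data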;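 note: 0% = DMSO with enzyme and 100% = buffer with substrate but no TDP2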
Target sequence (O95551 whole entry, looked up): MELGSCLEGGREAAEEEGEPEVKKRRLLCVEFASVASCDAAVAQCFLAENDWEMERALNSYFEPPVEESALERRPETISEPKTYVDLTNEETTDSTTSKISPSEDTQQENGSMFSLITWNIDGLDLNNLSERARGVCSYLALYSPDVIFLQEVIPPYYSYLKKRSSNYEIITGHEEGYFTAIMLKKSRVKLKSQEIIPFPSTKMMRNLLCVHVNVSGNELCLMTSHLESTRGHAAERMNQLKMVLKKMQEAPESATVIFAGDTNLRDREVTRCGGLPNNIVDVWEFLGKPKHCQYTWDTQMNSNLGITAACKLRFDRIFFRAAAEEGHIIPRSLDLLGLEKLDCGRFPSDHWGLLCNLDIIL
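Assay system: recombinant human TDP2 / Reagent: T5PNP substrate at 5 mM, a TopII-DNA adduct mimic / Measured by: epi absorbance from released p-nitrophenol / Evaluation: % inhibition relative to enzyme-containing and enzyme-free wells / Control set: enzyme-free and DMSO wells / Replicates: each compound tested once, singlicate / Schedule: enzyme reaction with compound for 2 h at 37 °C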
GSTO1 inh = blocks human GSTO1 in RBBP9 counter-screen. recombinant GSTO1, activity-based probe fluorescence polarization. P78417. hit rate 1.1% among 300,000. inhibition, % at 5.96 µM;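 active = inhibition above the campaign mean inhibition plus 3 SD, cut at about 35% in these data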;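 note: 0% = GSTO1-1 with DMSO and 100% = wells lacking GSTO1-1 enzyme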
Target sequence (P78417 whole entry, looked up): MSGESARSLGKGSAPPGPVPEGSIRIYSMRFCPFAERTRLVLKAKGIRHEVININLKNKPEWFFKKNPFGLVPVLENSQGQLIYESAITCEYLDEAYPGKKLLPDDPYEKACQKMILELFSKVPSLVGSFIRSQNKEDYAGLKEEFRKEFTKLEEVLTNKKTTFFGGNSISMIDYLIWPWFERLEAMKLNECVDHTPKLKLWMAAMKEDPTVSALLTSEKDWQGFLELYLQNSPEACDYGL
Fh CTSL1 inh = counter-screen for PFM18AAP inhibitors: inhibitors of F. hepatica cathepsin L1 | recombinant F. hepatica cathepsin L1, Z-Leu-Arg-MCA fluorescence | inhibition, % at 5.96 µM | hit rate 0.49% among 300,000 | AID 1906;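 active = inhibition above the mean of all tested compounds plus 3 SD, set per screening campaign, cut at about 17% in these data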;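 note: 0% = plate median of test compound wells and 100% = 1 µM Z-Phe-Ala-diazomethylketone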
PAD4 inh = blocks human protein arginine deiminase 4 | Q9UM07 | recombinant PAD4, RCA probe fluorescence polarization | inhibition, % at 6.36 µM | hit rate 0.41% among 330,000 | AID 485272;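 active = percent inhibition above a cutoff equal to the mean of all tested compounds plus 3 SD, cut at about 15% in these data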;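 note: 0% = PAD4 with RCA probe and DMSO and 100% = probe without PAD4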
PAD4 confirm = PAD4 (human) inhibition, confirmed. shares compounds with PAD4 inh. recombinant PAD4, RCA probe fluorescence polarization. inhibition, % at 6.36 µM. hit rate 28% among 1,200;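 active = mean inhibition across replicates above the hit cutoff set by the earlier primary screen, cut at about 15% in these data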;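 note: inhibitors block active-site labeling by the probe so polarization falls; 0% = PAD4 with probe and DMSO and 100% = probe without PAD4 enzyme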
* hit, by the source's call.

For CCOC(=O)[C@]12CCC=C1N(Cc1ccc(Cl)cc1Cl)C(=O)[C@H](CC(=O)N1CCN(C(=O)c3ccco3)CC1)C2 the results were TDP2 absorb -1.1.
For COc1ccccc1-c1noc(-c2cc(OC)c(OC)c(OC)c2)n1 the results were TDP2 absorb -6.4, GSTO1 inh -6.7, Fh CTSL1 inh 2.2 and PAD4 inh -3.6.
For Cc1sc(NC(=O)c2ccccc2)c(C(c2ccc(Cl)cc2)N2CCN(CCO)CC2)c1C (stereo unspecified) the results were TDP2 absorb -6.6, GSTO1 inh 4.4, Fh CTSL1 inh -6.9, PAD4 inh 17.0* and PAD4 confirm -0.6.
For O=C(O)c1cccc(-n2sc3ccccc3c2=O)c1 the results were TDP2 absorb -8.3, PAD4 inh 56.1* and PAD4 confirm 46.3*.
For COc1cccc(C2=CC(c3ccc(OC)c(OC)c3)NC(=S)N2)c1 (stereo unspecified) the results were TDP2 absorb -9.7, GSTO1 inh -5.9, Fh CTSL1 inh 3.8, PAD4 inh 30.2* and PAD4 confirm 55.9*.
COc1cccc(NC(=O)CN(C)C(=O)C23CC4CC(CC(Cl)(C4)C2)C3)c1 was read as TDP2 absorb 6.4, PAD4 inh active and PAD4 confirm -4.2.
Screening Oc1ccccc1Oc1ncc(Br)c(N2CCOCC2)n1 returned TDP2 absorb -18.3, GSTO1 inh 10.2, Fh CTSL1 inh 5.8 and PAD4 inh -1.9.
For COC(=O)[C@]12C[C@H](CC(=O)NCc3cccs3)C(=O)N(Cc3ccco3)C1=C[C@H](C1CCCC1)O[C@@H]2C the results were TDP2 absorb 4.8.
For O=C(Nc1ccccn1)C(=O)N1CCCCC1 the results were TDP2 absorb -5.7, GSTO1 inh -1.5, Fh CTSL1 inh -1.6, PAD4 inh 36.0* and PAD4 confirm -2.4.
`O=C(Nc1nc(-c2ccco2)c(-c2ccco2)s1)c1c(F)cccc1Cl` gave TDP2 absorb 4.4 and PAD4 inh -11.8.
COc1ccc(C2=NNC(=Nc3cc(S(=O)(=O)N(C)C)ccc3C)SC2)c(OC)c1 was read as TDP2 absorb 18.5, GSTO1 inh 11.9, Fh CTSL1 inh 2.5, PAD4 inh 17.5* and PAD4 confirm 12.1.
For Cc1ccc(P(=O)(CSC(=N)N)c2ccc(C)cc2)cc1 the results were TDP2 absorb 0.2, GSTO1 inh 5.3, Fh CTSL1 inh 15.0, PAD4 inh 24.2* and PAD4 confirm 18.2*.
For CCOC(=O)C1=NOC(C(=O)NC2CCCC2)(C(=O)c2ccc(OC)cc2)C1 (stereo unspecified) the results were TDP2 absorb -5.4.
`CCCCNC(=O)C[C@H]1C[C@@]2(C(=O)OC)C(=C[C@H](C3CCCC3)O[C@@H]2C)N(Cc2ccco2)C1=O` gave TDP2 absorb -12.3.
`CC(=O)Nc1ccc(S(=O)(=O)Nc2cccc(C(=O)Nc3ccccc3C(=O)O)c2)cc1` gave TDP2 absorb 1.5, GSTO1 inh -34.4, Fh CTSL1 inh -2.1, PAD4 inh 17.9* and PAD4 confirm 3.0.
Screening O=C(Nc1ccccc1Br)C(=O)N1CCCC1 returned TDP2 absorb 6.9, GSTO1 inh -0.4, Fh CTSL1 inh -4.0 and PAD4 inh -1.8.
Screening O=C1CC(O)(C(F)(F)F)Oc2c1ccc1ccccc21 (stereo unspecified) returned TDP2 absorb 6.0, GSTO1 inh 32.2, Fh CTSL1 inh 1.7 and PAD4 inh -0.3.
`O=C(NC(=S)NC1CCN(Cc2ccccc2)CC1)c1ccc(F)cc1` gave TDP2 absorb 3.5, GSTO1 inh -6.8, Fh CTSL1 inh -1.1, PAD4 inh 32.8* and PAD4 confirm 37.5*.
For Cn1c(=O)c2[nH]c(SCC(=O)NCCc3ccc(F)cc3)nc2n(C)c1=O the results were TDP2 absorb 12.2.
For CCN(CC)S(=O)(=O)c1cccc(C(=O)NCCc2ccccc2)c1 the results were TDP2 absorb 4.0, GSTO1 inh 2.1, Fh CTSL1 inh 6.7 and PAD4 inh 0.4.
CCN(CC)C(=O)C(C)N(C#N)c1nc(C)cc(C)n1 (stereo unspecified) was read as TDP2 absorb 3.3, GSTO1 inh 5.4, Fh CTSL1 inh -0.1 and PAD4 inh 3.6.
Screening CC(OC(=O)c1nc(Cl)ccc1Cl)C(=O)NC1CCCCC1C (stereo unspecified) returned TDP2 absorb 1.5, PAD4 inh 25.1* and PAD4 confirm 4.4.
`CCCSc1nnc(Sc2nnnn2-c2ccccc2)s1` gave TDP2 absorb -6.3, GSTO1 inh 2.6, Fh CTSL1 inh 3.3, PAD4 inh 35.3* and PAD4 confirm 19.7*.
`Cc1ccc(Nc2c(-c3ccccn3)nc3cc(C)ccn23)cc1` gave TDP2 absorb -17.1, GSTO1 inh 26.9, Fh CTSL1 inh 5.7 and PAD4 inh 0.6.
For Cn1c(N)c(C(=O)COC(=O)COc2cc(Cl)c(Cl)cc2Cl)c(=O)n(C)c1=O the results were TDP2 absorb -4.8 and PAD4 inh -0.6.
`CC(=O)N(Cc1cc(=O)[nH]c2ccccc12)c1cccc(C)c1` gave TDP2 absorb -10.7, GSTO1 inh 2.9, Fh CTSL1 inh -0.7, PAD4 inh 53.0* and PAD4 confirm 44.3*.
`CCSc1ccc(-c2nn(-c3ccccc3)cc2/C=C(/C#N)C(=O)NCCCOC)cc1` gave TDP2 absorb -0.4, GSTO1 inh -5.2, Fh CTSL1 inh 1.6, PAD4 inh 18.4* and PAD4 confirm 31.8*.
Screening O=C(OC12CCCN(C1)/C(=C/c1ccncc1)C2)C1CCCCC1 (stereo unspecified) returned TDP2 absorb -0.5.
For Cc1ccc(S(=O)(=O)N2CCN(C(=O)Cc3ccccc3)CC2)cc1C the results were TDP2 absorb 2.7, PAD4 inh 21.8* and PAD4 confirm -0.6.
CCC(=O)Nc1cc(C)c(NC(=O)C23CC4CC(CC(C4)C2)C3)cn1 was read as TDP2 absorb 3.3, GSTO1 inh -3.7, Fh CTSL1 inh 2.5 and PAD4 inh 0.8.
CC(C)n1cnc2c(NCc3ccccc3)cc(N[C@H](C)CO)cc21 was read as PAD4 inh 46.3* and PAD4 confirm 32.2*.
CC(=O)N1CCN(c2cc(C)nc3nc(C)nn23)CC1 was read as TDP2 absorb -2.0.
Screening CC(C)(C)c1n[nH]c(=S)n(/N=C/c2cccs2)c1=O returned TDP2 absorb 7.5, GSTO1 inh -0.2, Fh CTSL1 inh 1.1 and PAD4 inh -0.4.
For CCOC(=O)c1c(CN(C)C)n(C)c2ccc(OC(C)=O)cc12 the results were TDP2 absorb 6.3, GSTO1 inh -7.0, Fh CTSL1 inh -16.3 and PAD4 inh -0.2.
For OC(c1ccc(Cl)c(Cl)c1)c1ncc(-c2ccccc2C(F)(F)F)[nH]1 (stereo unspecified) the results were TDP2 absorb -2.3.
Screening N=C(N)SCP(=O)(c1ccccc1)c1ccccc1 returned TDP2 absorb -6.2, GSTO1 inh -7.3, Fh CTSL1 inh 7.2, PAD4 inh 17.0* and PAD4 confirm 15.3*.
